Measurements reported in ChEMBL document CHEMBL4177755, “Combating Drug-Resistant Fungi with Novel Imperfectly Amphipathic Palindromic Peptides” (J Med Chem, 2018).

Assays:
Candida parapsilosis [1] = experiment: Antifungal activity against Candida parapsilosis cgmcc 2.3989 after 48 hrs by broth microdilution method; assay type: functional; conditions: Lodderomyces parapsilosis, cgmcc 2.3989, 48 h
In short: (§1)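 Modified CLSI M27-A2 broth microdilution. Yeast were suspended in MOPS-buffered RPMI 1640 at a final (0.5−1) × 10^3 CFU/mL and mixed 1:1 with peptide serially diluted in 0.2% BSA. Plates were incubated 48 h at 28 °C and read at A492. MIC is the lowest concentration giving 95% inhibition. Run in triplicate with three biological replicates.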

Candida albicans [2] = experiment: Fungicidal activity against fluconazole-resistant Candida albicans 17546 after 96 hrs; assay type: functional; conditions: Candida albicans, 17546, 96 h; read-out: MFC99.9
In short: (§2)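 After the 48 h, 28 °C broth microdilution in MOPS-buffered RPMI 1640 (inoculum (0.5−1) × 10^3 CFU/mL), 50 μL from each well was plated on YM agar for a further 48 h at 28 °C. MFC is the lowest concentration killing at least 99.9% of cells. Triplicate, three biological replicates.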

Candida albicans [3] = experiment: Fungicidal activity against Candida albicans 14936 after 96 hrs; assay type: functional; conditions: Candida albicans, 14936, 96 h; read-out: MFC99.9; in short: as §2
Candida albicans [4] = experiment: Antifungal activity against Candida albicans 58288 after 48 hrs by broth microdilution method; assay type: functional; conditions: Candida albicans, 58288, 48 h
In short: (§3)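 Modified CLSI M27-A2 broth microdilution. Yeast at (0.5−1) × 10^3 CFU/mL in MOPS-buffered RPMI 1640 was mixed 1:1 with peptide serially diluted in 0.2% BSA and incubated 48 h at 28 °C. Absorbance was read at 492 nm; MIC is the lowest concentration inhibiting 95% of growth. Triplicate, three biological replicates.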

Salmonella typhimurium [5] = experiment: Antibacterial activity against Salmonella typhimurium ATCC 14028 after 24 hrs; assay type: functional, Salmonella enterica subsp. enterica serovar Typhimurium; conditions: Salmonella enterica, ATCC 14028, 24 h
In short: (§4)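 Broth microdilution. Mid-log bacteria in MHB at a final (0.5−1) × 10^5 CFU/mL were mixed with equal volumes of peptide serially diluted in 0.2% BSA. Plates were incubated 24 h at 37 °C and read at A492. MIC is the lowest concentration inhibiting 95% of growth. Each test was repeated at least 3 times.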

Candida albicans [6] = experiment: Antifungal activity against Candida albicans cgmcc 2.2086 in presence of FeCl3 by broth dilution method; assay type: functional
[7] = Bactericidal activity against Salmonella pullorum ATCC 7913; assay type: functional, Salmonella enterica subsp. enterica serovar Pullorum; conditions: Salmonella enterica, read-out: MBC99.9
In short: (§5)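 Wells from the 24 h, 37 °C MHB microdilution plates (bacteria at a final (0.5−1) × 10^5 CFU/mL; peptide diluted in 0.2% BSA) were plated on agar and incubated overnight. MBC is the lowest concentration killing >99.9% of cells. Each test was reproduced at least 3 times.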

Candida albicans [8] = experiment: Antifungal activity against Candida albicans cgmcc 2.2086 in presence of MgCl2 by broth dilution method; assay type: functional
[9] = Cytotoxicity against HEK293T cells assessed as cell viability at 2 to 64 uM after 24 hrs by MTT assay relative to control; assay type: cell-based, HEK-293T; conditions: human, read-out: Activity
In short: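 MTT viability assay. RAW264.7 or HEK293T cells at (1.0−2.0) × 10^5 per well were exposed to a peptide concentration series for 24 h at 37 °C in 5% CO2. MTT was then added at 0.5 mg/mL final for 4 h; formazan was dissolved in DMSO and read at 570 nm. Results average three independent trials.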

Candida albicans [10] = experiment: Antifungal activity against Candida albicans SP3876 after 48 hrs by broth microdilution method; assay type: functional; conditions: SP3876, 48 h; in short: as §3
Staphylococcus aureus [11] = experiment: Antibacterial activity against Staphylococcus aureus ATCC 29213 after 24 hrs; assay type: functional; conditions: ATCC 29213, 24 h
In short: (§6)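 Modified NCCLS broth microdilution. Mid-log bacteria at (0.5−1) × 10^5 CFU/mL in MHB were mixed 1:1 with peptide serially diluted in 0.2% BSA and incubated 24 h at 37 °C. Absorbance was read at 492 nm; MIC is the lowest concentration inhibiting 95% of growth. At least 3 repeats.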

Candida albicans [12] = experiment: Fungicidal activity against Candida albicans SP3902 after 96 hrs; assay type: functional; conditions: SP3902, 96 h, read-out: MFC99.9; in short: as §2
Candida albicans [13] = experiment: Antifungal activity against Candida albicans cgmcc 2.2086 in presence of CaCl2 by broth dilution method; assay type: functional
Candida tropicalis = experiment: Antifungal activity against Candida tropicalis cgmcc 2.1975 after 48 hrs by broth microdilution method; assay type: functional; conditions: cgmcc 2.1975, 48 h; in short: as §1
Candida albicans [14] = experiment: Antifungal activity against Candida albicans cgmcc 2.2086 after 48 hrs by broth microdilution method; assay type: functional; conditions: cgmcc 2.2086, 48 h; in short: as §3
Candida albicans [15] = experiment: Antifungal activity against Candida albicans cgmcc 2.2086 in presence of NH4Cl by broth dilution method; assay type: functional
Candida albicans [16] = experiment: Antifungal activity against Candida albicans 14936 after 48 hrs by broth microdilution method; assay type: functional; conditions: Candida albicans, 14936, 48 h; in short: as §3
Candida albicans [17] = experiment: Antifungal activity against Candida albicans SP3902 after 48 hrs by broth microdilution method; assay type: functional; conditions: SP3902, 48 h; in short: as §3
Staphylococcus aureus [18] = experiment: Bactericidal activity against Staphylococcus aureus ATCC 29213; assay type: functional; conditions: read-out: MBC99.9; in short: as §5
Escherichia coli [19] = experiment: Antibacterial activity against Escherichia coli ATCC 25922 after 18 hrs in presence of FeCl3 by broth dilution method; assay type: functional; conditions: ATCC 25922, 18 h
Salmonella typhimurium [20] = experiment: Bactericidal activity against Salmonella typhimurium ATCC 14028; assay type: functional, Salmonella enterica subsp. enterica serovar Typhimurium; conditions: Salmonella enterica, read-out: MBC99.9; in short: as §5
Pichia kudriavzevii [21] = experiment: Fungicidal activity against Candida krusei cgmcc 2.1857 after 96 hrs; assay type: functional; conditions: cgmcc 2.1857, 96 h, read-out: MFC99.9
In short: (§7)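 Wells from the 48 h, 28 °C RPMI 1640/MOPS microdilution plates were plated on YM agar and incubated a further 48 h at 28 °C. MFC is the lowest concentration killing at least 99.9% of cells. Run in triplicate with three biological replicates.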

Candida albicans [22] = experiment: Antifungal activity against Candida albicans SP3903 after 48 hrs by broth microdilution method; assay type: functional; conditions: SP3903, 48 h; in short: as §3
Candida albicans [23] = experiment: Antifungal activity against fluconazole-resistant Candida albicans 56214 after 48 hrs by broth microdilution method; assay type: functional; conditions: Candida albicans, 56214, 48 h; in short: as §3
Staphylococcus aureus [24] = experiment: Antibacterial activity against methicillin-resistant Staphylococcus aureus ATCC 4330 after 24 hrs; assay type: functional; conditions: ATCC 4330, 24 h; in short: as §6
[25] = test system: Staphylococcus epidermidis; experiment: Antibacterial activity against Staphylococcus epidermidis ATCC 12228 after 24 hrs; assay type: functional; conditions: ATCC 12228, 24 h; in short: as §4
Candida albicans [26] = experiment: Fungicidal activity against Candida albicans 58288 after 96 hrs; assay type: functional; conditions: Candida albicans, 58288, 96 h; read-out: MFC99.9; in short: as §2
Escherichia coli [27] = experiment: Antibacterial activity against Escherichia coli ATCC 25922 after 18 hrs in presence of ZnCl2 by broth dilution method; assay type: functional; conditions: ATCC 25922, 18 h
Pichia kudriavzevii [28] = experiment: Antifungal activity against Candida krusei cgmcc 2.1857 after 48 hrs by broth microdilution method; assay type: functional; conditions: cgmcc 2.1857, 48 h; in short: as §1
Candida parapsilosis [29] = experiment: Fungicidal activity against Candida parapsilosis cgmcc 2.3989 after 96 hrs; assay type: functional; conditions: Lodderomyces parapsilosis, cgmcc 2.3989, 96 h; read-out: MFC99.9; in short: as §7
Escherichia coli [30] = experiment: Antibacterial activity against Escherichia coli ATCC 25922 after 18 hrs in presence of MgCl2 by broth dilution method; assay type: functional; conditions: ATCC 25922, 18 h

Substance: H-RIRIIIRIR-NH2
- MIC95 (Candida parapsilosis [1]): 8 µM
- MFC (Candida albicans [2]): 2 µM
- MFC (Candida albicans [3]): 2 µM
- MIC95 (Candida albicans [4]): 2 µM
- MIC95 (Salmonella typhimurium [5]): 4 µM
- MIC (Candida albicans [6]): 4 µM
- MBC [7]: 16 µM
- MIC (Candida albicans [8]): 4 µM
- viability at 24 h, up to 64 µM [9]: 70 to 80%
- MIC95 (Candida albicans [10]): 1 µM
- MIC95 (Staphylococcus aureus [11]): 4 µM
- MFC (Candida albicans [12]): 2 µM
- MIC (Candida albicans [13]): 32 µM
- MIC95 (Candida tropicalis): 2 µM
- MIC95 (Candida albicans [14]): 4 µM
- MIC (Candida albicans [15]): 4 µM
- MIC95 (Candida albicans [16]): 2 µM
- MIC95 (Candida albicans [17]): 2 µM
- MBC (Staphylococcus aureus [18]): 8 µM
- MIC (Escherichia coli [19]): 8 µM
- MBC (Salmonella typhimurium [20]): 8 µM
- MFC (Pichia kudriavzevii [21]): 4 µM
- MIC95 (Candida albicans [22]): 2 µM
- MIC95 (Candida albicans [23]): 2 µM
- MIC95 (Staphylococcus aureus [24]): 4 µM
- MIC95 [25]: 4 µM
- MFC (Candida albicans [26]): 4 µM
- MIC (Escherichia coli [27]): 8 µM
- MIC95 (Pichia kudriavzevii [28]): 2 µM
- MFC (Candida parapsilosis [29]): 16 µM
- MIC (Escherichia coli [30]): 8 µM

Substance: H-RRFRFFFRFRR-NH2
- MIC95 (Candida parapsilosis [1]): 16 µM
- MFC (Candida albicans [2]): 2 µM
- MFC (Candida albicans [3]): 4 µM
- MIC95 (Candida albicans [4]): 2 µM
- MIC95 (Salmonella typhimurium [5]): 4 µM
- MIC (Candida albicans [6]): 4 µM
- MBC [7]: 4 µM
- MIC (Candida albicans [8]): 4 µM
- viability at 24 h, up to 64 µM [9]: 70 to 80%
- MIC95 (Candida albicans [10]): 4 µM
- MIC95 (Staphylococcus aureus [11]): 4 µM
- MFC (Candida albicans [12]): 4 µM
- MIC (Candida albicans [13]): 16 µM
- MIC95 (Candida tropicalis): 1 µM
- MIC95 (Candida albicans [14]): 4 µM
- MIC (Candida albicans [15]): 4 µM
- MIC95 (Candida albicans [16]): 4 µM
- MIC95 (Candida albicans [17]): 4 µM
- MBC (Staphylococcus aureus [18]): 8 µM
- MIC (Escherichia coli [19]): 4 µM
- MBC (Salmonella typhimurium [20]): 8 µM
- MFC (Pichia kudriavzevii [21]): 2 µM
- MIC95 (Candida albicans [22]): 2 µM
- MIC95 (Candida albicans [23]): 4 µM
- MIC95 (Staphylococcus aureus [24]): 4 µM
- MIC95 [25]: 4 µM
- MFC (Candida albicans [26]): 8 µM
- MIC (Escherichia coli [27]): 2 µM
- MIC95 (Pichia kudriavzevii [28]): 2 µM
- MFC (Candida parapsilosis [29]): 32 µM
- MIC (Escherichia coli [30]): 2 µM

Substance: H-RRLRLLLRLRR-NH2
- MIC95 (Candida parapsilosis [1]): 64 µM
- MFC (Candida albicans [2]): 16 µM
- MFC (Candida albicans [3]): 8 µM
- MIC95 (Candida albicans [4]): 8 µM
- MIC95 (Salmonella typhimurium [5]): 4 µM
- MIC (Candida albicans [6]): 8 µM
- MBC [7]: 8 µM
- MIC (Candida albicans [8]): 8 µM
- viability at 24 h, up to 64 µM [9]: 70 to 80%
- MIC95 (Candida albicans [10]): 4 µM
- MIC95 (Staphylococcus aureus [11]): 16 µM
- MFC (Candida albicans [12]): 4 µM
- MIC (Candida albicans [13]): 64 µM
- MIC95 (Candida tropicalis): 2 µM
- MIC95 (Candida albicans [14]): 8 µM
- MIC (Candida albicans [15]): 8 µM
- MIC95 (Candida albicans [16]): 8 µM
- MIC95 (Candida albicans [17]): 4 µM
- MBC (Staphylococcus aureus [18]): 16 µM
- MIC (Escherichia coli [19]): 8 µM
- MBC (Salmonella typhimurium [20]): 4 µM
- MFC (Pichia kudriavzevii [21]): 8 µM
- MIC95 (Candida albicans [22]): 2 µM
- MIC95 (Candida albicans [23]): 4 µM
- MIC95 (Staphylococcus aureus [24]): 8 µM
- MIC95 [25]: 4 µM
- MFC (Candida albicans [26]): 8 µM
- MIC (Escherichia coli [27]): 4 µM
- MIC95 (Pichia kudriavzevii [28]): 4 µM
- MFC (Candida parapsilosis [29]): 64 µM
- MIC (Escherichia coli [30]): 2 µM
